Data reported in ChEMBL document CHEMBL2331353, “Synthesis and biological evaluation of some novel resveratrol amide derivatives as potential anti-tumor agents” (Eur J Med Chem, 2013).

What was measured:
[1] = biological target: T1, Prostaglandin G/H synthase 2 (Mus musculus, UniProt Q05769); experiment: Inhibition of COX-2 in mouse RAW264.7 cells assessed as decrease in LPS-induced PGE2 production; format: cell-based
T1 sequence (Q05769 whole entry): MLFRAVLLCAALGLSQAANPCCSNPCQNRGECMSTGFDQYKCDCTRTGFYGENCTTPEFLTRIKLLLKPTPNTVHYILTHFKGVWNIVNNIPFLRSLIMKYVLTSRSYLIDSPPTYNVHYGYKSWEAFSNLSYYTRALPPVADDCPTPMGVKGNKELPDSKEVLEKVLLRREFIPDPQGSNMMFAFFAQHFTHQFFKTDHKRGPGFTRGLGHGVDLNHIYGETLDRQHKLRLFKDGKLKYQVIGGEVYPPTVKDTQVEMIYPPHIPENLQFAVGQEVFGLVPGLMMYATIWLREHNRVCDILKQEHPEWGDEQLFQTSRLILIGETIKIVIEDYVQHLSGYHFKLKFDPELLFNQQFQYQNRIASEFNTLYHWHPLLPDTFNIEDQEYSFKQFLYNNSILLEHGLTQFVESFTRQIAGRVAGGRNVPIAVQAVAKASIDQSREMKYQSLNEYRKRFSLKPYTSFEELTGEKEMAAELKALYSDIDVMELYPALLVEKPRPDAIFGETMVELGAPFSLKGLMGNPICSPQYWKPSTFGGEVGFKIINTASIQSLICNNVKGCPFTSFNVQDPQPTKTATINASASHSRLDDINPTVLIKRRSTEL

[2] = biological target: T2, Prostaglandin G/H synthase 2 (Homo sapiens, UniProt P35354); experiment: Inhibition of COX-2 (unknown origin) by chemiluminescence assay
T2 sequence (P35354 whole entry): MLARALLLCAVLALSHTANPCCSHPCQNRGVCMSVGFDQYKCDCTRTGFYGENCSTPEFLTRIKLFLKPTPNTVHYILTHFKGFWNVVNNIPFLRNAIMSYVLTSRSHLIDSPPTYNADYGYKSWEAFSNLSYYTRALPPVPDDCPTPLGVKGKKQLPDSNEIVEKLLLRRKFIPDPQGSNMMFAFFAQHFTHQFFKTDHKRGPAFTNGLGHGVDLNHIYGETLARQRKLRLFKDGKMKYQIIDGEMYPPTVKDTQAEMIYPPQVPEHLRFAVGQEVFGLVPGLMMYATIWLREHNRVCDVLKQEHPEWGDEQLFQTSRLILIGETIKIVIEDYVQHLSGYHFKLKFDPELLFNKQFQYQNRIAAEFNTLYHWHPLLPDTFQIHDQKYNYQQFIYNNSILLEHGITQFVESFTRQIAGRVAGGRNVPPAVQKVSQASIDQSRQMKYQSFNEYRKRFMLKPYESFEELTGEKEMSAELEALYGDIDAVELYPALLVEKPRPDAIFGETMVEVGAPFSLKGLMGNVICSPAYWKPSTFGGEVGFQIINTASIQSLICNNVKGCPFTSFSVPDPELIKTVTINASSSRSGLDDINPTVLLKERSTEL

B16-F10 = experiment: Antitumor activity against mouse B16F10 cells assessed as inhibition of cell proliferation after 48 hrs by MTT assay; format: functional, cell-based; conditions: B16-F10, 48 h
How it was run: (§1)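 Cells grown to log phase in RPMI 1640 with 10% FBS, seeded at 2×10^4 cells/mL and preincubated 24 h at 37 °C, 5% CO2. Compounds at preset concentrations added (6 wells), celecoxib as positive reference, 48 h exposure. MTT (2.5 mg/mL in PBS) for 4 h, then SDS/isobutanol/HCl extraction overnight at 37 °C. OD read at 570 nm. Triplicate wells per concentration, at least three independent runs.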

[3] = biological target: Prostaglandin G/H synthase 1 (Homo sapiens, UniProt P23219); experiment: Inhibition of COX-1 (unknown origin) by chemiluminescence assay
Chain of Prostaglandin G/H synthase 1 (P23219 whole entry): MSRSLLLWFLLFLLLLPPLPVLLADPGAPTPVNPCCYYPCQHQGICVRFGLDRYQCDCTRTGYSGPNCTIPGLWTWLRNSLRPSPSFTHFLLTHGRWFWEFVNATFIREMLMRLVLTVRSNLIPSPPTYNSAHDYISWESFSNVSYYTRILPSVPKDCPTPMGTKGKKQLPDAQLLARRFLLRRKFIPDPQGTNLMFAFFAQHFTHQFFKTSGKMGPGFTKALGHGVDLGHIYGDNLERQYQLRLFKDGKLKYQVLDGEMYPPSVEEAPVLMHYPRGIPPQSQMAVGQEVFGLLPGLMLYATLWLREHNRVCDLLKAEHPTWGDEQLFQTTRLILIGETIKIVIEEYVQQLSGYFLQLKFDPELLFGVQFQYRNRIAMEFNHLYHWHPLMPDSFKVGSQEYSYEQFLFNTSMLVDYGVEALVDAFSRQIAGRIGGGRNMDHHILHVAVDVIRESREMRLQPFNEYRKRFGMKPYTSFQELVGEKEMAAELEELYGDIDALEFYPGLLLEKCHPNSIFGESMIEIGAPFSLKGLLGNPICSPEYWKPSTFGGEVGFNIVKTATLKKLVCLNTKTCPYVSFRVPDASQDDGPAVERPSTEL

A549 = experiment: Antitumor activity against human A549 cells assessed as inhibition of cell proliferation after 48 hrs by MTT assay; format: functional, cell-based; conditions: A549, 48 h; how it was run: as §1
MCF7 = experiment: Antitumor activity against human MCF7 cells assessed as inhibition of cell proliferation after 48 hrs by MTT assay; format: functional, cell-based; conditions: MCF7, 48 h; how it was run: as §1

Structure (SMILES)	IC50 [1]	IC50 [2]	IC50 (B16-F10)	IC50 [3]	IC50 (A549)	IC50 (MCF7)
CCCCN(CCCC)C(=O)/C=C/c1c(/C=C/c2ccc(OC)cc2)cc(OC)cc1OC	4.12 µM	10.1 µM	9.03 µM	> 50 µM	6.16 µM	3.99 µM
COc1ccc(/C=C/c2cc(OC)cc(OC)c2/C=C/C(=O)NCCCl)cc1	0.45 µM	1.36 µM	3.45 µM	32.3 µM	2 µM	2.3 µM
CCN(CC)C(=O)/C=C/c1c(/C=C/c2ccc(OC)cc2)cc(OC)cc1OC	2.15 µM	4.67 µM	3.98 µM	> 50 µM	3.35 µM	6.55 µM
CCC(C)NC(=O)/C=C/c1c(/C=C/c2ccc(OC)cc2)cc(OC)cc1OC (centres undefined)	2.09 µM	4.56 µM	4.38 µM	> 50 µM	3.95 µM	3.43 µM
CCCCCCCCNC(=O)/C=C/c1c(/C=C/c2ccc(OC)cc2)cc(OC)cc1OC	13.8 µM	20.1 µM	8.06 µM	> 50 µM	8.66 µM	4.28 µM
COc1ccc(/C=C/c2cc(OC)cc(OC)c2/C=C/C(=O)NCCCCl)cc1	0.39 µM	1.27 µM	2.78 µM	38.4 µM	1.98 µM	1.98 µM
COc1ccc(/C=C/c2cc(OC)cc(OC)c2/C=C/C(=O)NCCCN2CCOCC2)cc1	3.68 µM	8.92 µM	6.83 µM	> 50 µM	4.22 µM	4.15 µM
CCCN(CCC)C(=O)/C=C/c1c(/C=C/c2ccc(OC)cc2)cc(OC)cc1OC	3.88 µM	8.06 µM	5.98 µM	45.9 µM	5.58 µM	2 µM
CCCCCN(CCCCC)C(=O)/C=C/c1c(/C=C/c2ccc(OC)cc2)cc(OC)cc1OC	7.19 µM	16.4 µM	9.27 µM	> 50 µM	7.49 µM	6.13 µM
C#CCNC(=O)/C=C/c1c(/C=C/c2ccc(OC)cc2)cc(OC)cc1OC	5.08 µM	9.08 µM	8.28 µM	> 50 µM	6.93 µM	4.56 µM
COc1ccc(/C=C/c2cc(OC)cc(OC)c2/C=C/C(=O)NCc2ccco2)cc1	3.15 µM	9.67 µM	10.1 µM	29.1 µM	6.42 µM	5.42 µM
COc1ccc(/C=C/c2cc(OC)cc(OC)c2/C=C/C(=O)N2CCC(c3ccccc3)CC2)cc1	3.55 µM	8.57 µM	9.18 µM	> 50 µM	6.69 µM	4.23 µM
COc1ccc(/C=C/c2cc(OC)cc(OC)c2/C=C/C(=O)Nc2cc(OC)c(OC)c(OC)c2)cc1	2.1 µM	6.66 µM	8.15 µM	> 50 µM	5.14 µM	7.01 µM
COc1ccc(/C=C/c2cc(OC)cc(OC)c2/C=C/C(=O)N(CC(C)C)CC(C)C)cc1	2.56 µM	6.84 µM	4.85 µM	> 50 µM	3.35 µM	2.39 µM
COc1ccc(/C=C/c2cc(OC)cc(OC)c2/C=C/C(=O)NCC(C)C)cc1	6.12 µM	15.1 µM	12.7 µM	> 50 µM	10.4 µM	5.29 µM
CCCCCCNC(=O)/C=C/c1c(/C=C/c2ccc(OC)cc2)cc(OC)cc1OC	5.01 µM	8.99 µM	7.18 µM	34.7 µM	6.23 µM	5.53 µM
CCCNC(=O)/C=C/c1c(/C=C/c2ccc(OC)cc2)cc(OC)cc1OC	2.08 µM	6.75 µM	9.08 µM	> 50 µM	5.17 µM	5.61 µM
COc1ccc(/C=C/c2cc(OC)cc(OC)c2/C=C/C(=O)NC(C)C)cc1	0.72 µM	2.01 µM	4.02 µM	40.4 µM	2.36 µM	2.56 µM
C=CCN(CC=C)C(=O)/C=C/c1c(/C=C/c2ccc(OC)cc2)cc(OC)cc1OC	3.28 µM	8.01 µM	8.18 µM	35 µM	5.89 µM	3.22 µM
Cc1ccc(-c2cc(C(F)(F)F)nn2-c2ccc(S(N)(=O)=O)cc2)cc1 [CELECOXIB]					15.6 µM	
CCCCCCN(CCCCCC)C(=O)/C=C/c1c(/C=C/c2ccc(OC)cc2)cc(OC)cc1OC	3.1 µM	9.08 µM	8.02 µM	> 50 µM	5.34 µM	4.03 µM

The remaining lines, values ahead:

IC50 [1]	IC50 [2]	IC50 (B16-F10)	IC50 [3]	IC50 (A549)	IC50 (MCF7)	Structure (SMILES)
8.09 µM	10.3 µM	7.76 µM	> 50 µM	7.2 µM	6.45 µM	COc1ccc(/C=C/c2cc(OC)cc(OC)c2/C=C/C(=O)N2CCC(C)CC2)cc1
7.05 µM	13 µM	10.2 µM	> 50 µM	8.81 µM	3.94 µM	COc1ccc(/C=C/c2cc(OC)cc(OC)c2/C=C/C(=O)NC2CC2)cc1
0.58 µM	1.98 µM	3.26 µM	45.1 µM	2.27 µM	1.57 µM	COc1ccc(/C=C/c2cc(OC)cc(OC)c2/C=C/C(=O)N2CC(C)CC(C)C2)cc1 (centres undefined)
1.98 µM	5.09 µM	5.48 µM	> 50 µM	3.61 µM	2.63 µM	COc1ccc(/C=C/c2cc(OC)cc(OC)c2/C=C/C(=O)NC2CCCCC2)cc1
6.27 µM	10.3 µM	7.38 µM	> 50 µM	5.6 µM	5.24 µM	CCC1CCCCN1C(=O)/C=C/c1c(/C=C/c2ccc(OC)cc2)cc(OC)cc1OC (centres undefined)
4.36 µM	13 µM	5.78 µM	> 50 µM	6 µM	6.86 µM	COc1ccc(/C=C/c2cc(OC)cc(OC)c2/C=C/C(=O)N(C)C)cc1
1.62 µM	5.78 µM	5.67 µM	39.1 µM	4.51 µM	2.29 µM	COc1ccc(/C=C/c2cc(OC)cc(OC)c2/C=C/C(=O)N2CCN(C)CC2)cc1
3.16 µM	7.09 µM	8.25 µM	> 50 µM	5.82 µM	11.9 µM	COc1ccc(/C=C/c2cc(OC)cc(OC)c2/C=C/C(=O)N2CCCC(C)C2)cc1 (centres undefined)
15.3 µM	23.2 µM	9.75 µM	> 50 µM	10.6 µM	6.05 µM	COc1ccc(/C=C/c2cc(OC)cc(OC)c2/C=C/C(=O)N2CCCCC2)cc1
3.76 µM	8.87 µM	9.28 µM	> 50 µM	6.35 µM	4.2 µM	COc1ccc(/C=C/c2cc(OC)cc(OC)c2/C=C/C(=O)N2CCCC2)cc1
3.01 µM	6.89 µM	6.78 µM	> 50 µM	5.46 µM	6.1 µM	COc1ccc(/C=C/c2cc(OC)cc(OC)c2/C=C/C(=O)O)cc1
0.46 µM	1.45 µM	4.69 µM	40.6 µM	2.08 µM	4.95 µM	COc1ccc(/C=C/c2cc(OC)cc(OC)c2/C=C/C(=O)N2CCC(Cl)CC2)cc1
2.44 µM	6.69 µM	7.66 µM	> 50 µM	5.77 µM	4.35 µM	COc1ccc(/C=C/c2cc(OC)cc(OC)c2/C=C/C(=O)N2CCCCC2C)cc1 (centres undefined)
